In ChEMBL document CHEMBL5104216, “Fragment-Sized Thiazoles in Fragment-Based Drug Discovery Campaigns: Friend or Foe?” (ACS Med Chem Lett, 2022):

What was measured:
[1] = Redox activity of compound assessed as redox index at 100 uM in presence of 100 uM TCEP measured by H2DCFDA assay; assay type: physicochemical
Procedure, shortened: (§1)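 Reactive oxygen species, with or without the reducing agent TCEP, detected with the fluorescent probe H2DCFDA. Compound spectral interference (autofluorescence) checked under the assay conditions.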

[2] = molecular target: D-alanine--D-alanine ligase B (Escherichia coli K-12) (UniProt P07862); assay: Inhibition of recombinant Escherichia coli DdlB assessed as residual activity at 500 uM using D-alanine as substrate incubated for 20 mins and measured by malachite green based colorimetric assay relative to control
Procedure, shortened: (§2)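 Screened at 500–625 μM with malachite green colorimetric read-out. Activity threshold was <50% residual activity.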

[3] = test system: Mycobacterium tuberculosis; assay: Inhibition of Mycobacterium tuberculosis MetAP1a assessed as residual activity at 625 uM using L-methionine 7-amido-4-methylcoumarin as fluorogenic substrate and measured by fluorescence based assay
Procedure, shortened: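 Kinetic fluorescence assay in which the enzyme hydrolyses L-methionine 7-amido-4-methylcoumarin to fluorescent 7-amino-4-methylcoumarin. Compounds were tested at 500–625 μM, and activity was called at <50% residual activity. Spectral interference was checked by measuring absorbance at the excitation and emission wavelengths and compound autofluorescence.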

[4] = molecular target: UDP-N-acetylglucosamine 1-carboxyvinyltransferase (Escherichia coli K-12) (UniProt P0A749); assay: Inhibition of recombinant Escherichia coli MurA assessed as residual activity at 500 uM using UDP-N-acetylglucosamine as substrate preincubated for 30 mins in presence of 1 mM DTT followed by substrate addition and measured by malachite green based colorimetric assay relative to control
UDP-N-acetylglucosamine 1-carboxyvinyltransferase (Escherichia coli K-12), sequence (P0A749 whole entry): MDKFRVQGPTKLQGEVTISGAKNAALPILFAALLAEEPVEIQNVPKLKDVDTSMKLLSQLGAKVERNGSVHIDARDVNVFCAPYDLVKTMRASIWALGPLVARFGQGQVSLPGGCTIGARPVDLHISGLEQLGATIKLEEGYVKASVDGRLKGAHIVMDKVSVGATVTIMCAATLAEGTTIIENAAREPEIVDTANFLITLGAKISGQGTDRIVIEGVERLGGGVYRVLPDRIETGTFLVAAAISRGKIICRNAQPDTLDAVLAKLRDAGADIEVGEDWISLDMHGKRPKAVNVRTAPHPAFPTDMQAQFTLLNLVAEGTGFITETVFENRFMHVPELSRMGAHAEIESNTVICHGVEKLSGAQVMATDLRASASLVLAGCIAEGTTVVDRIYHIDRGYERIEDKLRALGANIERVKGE

[5] = Redox activity of compound assessed as redox index at 100 uM measured by H2DCFDA assay; assay type: physicochemical; procedure, shortened: as §1
[6] = Redox activity of compound assessed as redox index at 10 uM measured by resazurin assay; assay type: physicochemical
Procedure, shortened: (§3)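 Free radicals formed by redox cycling with DTT detected with resazurin by fluorimetric read-out. Spectral interference checked.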

[7] = Redox activity of compound assessed as redox index at 100 uM in presence of 1 mM DTT measured by HRP-PR assay; assay type: physicochemical
Procedure, shortened: (§4)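 H2O2 from redox cycling, with or without DTT, detected with horseradish peroxidase-phenol red (HRP-PR).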

[8] = Aqueous stability of the compound at pH 7.4 measured after 60 mins by spectrophotometric analysis; assay type: physicochemical; details: buffer, pH 7.4, 1 h
Procedure, shortened: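 Followed by spectrophotometry as changes in the compound absorption spectrum over time in 50 mM Tris-HCl pH 7.4, 0.5 mM EDTA, read after 60 min in 96-well microplate format. Compounds with low absorbance were not evaluated.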

[9] = molecular target: UDP-N-acetylglucosamine 1-carboxyvinyltransferase (Escherichia coli K-12) (UniProt P0A749); assay: Inhibition of recombinant Escherichia coli MurA assessed as residual activity at 500 uM using UDP-N-acetylglucosamine as substrate preincubated for 30 mins followed by substrate addition and measured by malachite green based colorimetric assay relative to control
Procedure, shortened: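 E. coli MurA at 500–625 μM with 30 min preincubation before substrate addition. Malachite green colorimetric read-out. Activity threshold was <50% residual activity.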

[10] = Redox activity of compound assessed as redox index at 100 uM measured by HRP-PR assay; assay type: physicochemical; procedure, shortened: as §4
[11] = molecular target: Replicase polyprotein 1ab (Severe acute respiratory syndrome coronavirus 2) (UniProt P0DTD1); assay: Inhibition of recombinant SARS-CoV-2 3CLpro expressed in Escherichia coli NiCo21(DE3) assessed as residual activity at 500 uM using DABCYL-KTSAVLQSGFRKME-EDANS as substrate preincubated for 30 mins followed by substrate addition and measured by FRET assay relative to control
Procedure, shortened: (§5)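 Kinetic fluorescence read-out of cleavage of a FRET substrate carrying a DABCYL–EDANS pair. Compounds were tested at 500–625 μM, and <50% residual activity was taken as the activity threshold. To exclude false positives, absorbance at the excitation and emission wavelengths and autofluorescence of the compounds were measured.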

[12] = Redox activity of compound assessed as redox index at 1 uM measured by resazurin assay; assay type: physicochemical; procedure, shortened: as §3
[13] = molecular target: Replicase polyprotein 1ab (Severe acute respiratory syndrome coronavirus 2) (UniProt P0DTD1); assay: Inhibition of recombinant SARS-CoV-2 3CLpro expressed in Escherichia coli NiCo21(DE3) assessed as residual activity at 500 uM using DABCYL-KTSAVLQSGFRKME-EDANS as substrate preincubated for 30 mins in presence of 1mM DTT followed by substrate addition and measured by FRET assay relative to control; procedure, shortened: as §5
[14] = molecular target: UDP-N-acetylglucosamine 1-carboxyvinyltransferase (Escherichia coli K-12) (UniProt P0A749); assay: Inhibition of recombinant Escherichia coli MurA assessed as residual activity at 500 uM using UDP-N-acetylglucosamine as substrate and measured by malachite green based colorimetric assay relative to control; procedure, shortened: as §2

Compound | Activity_index [1] | Activity [2] [%] | Activity [3] [%] | Activity [4] [%] | Activity_index [5] | Activity_index [6] | Activity_index [7] | Stability [8] | Activity [9] [%] | Activity_index [10] | Activity [11] [%] | Activity_index [12] | Activity [13] [%] | Activity [14] [%]
N#Cc1cnc(NC(=O)CC(=O)O)s1 | 0.8 | 96 | 146 | 109 | 0.7 | 1 | 1 | Stable | 20.3 | 1 | 93.5 | 0.9 | 79.7 | 72.3
Cc1nnc(N)s1 | 1 | 98 | 114 | 99.4 | 1 | 0.9 | 1 | Stable | 89.5 | 1 | 121 | 0.9 | 81.9 | 92.9
CNc1nnc(C(F)(F)F)s1 | 1.1 | 98 | 101 | 102 | 1.2 | 1 | 1 | Stable | 113 | 1 | 147 | 1 | 82.3 | 99.5
Nc1nnc(C(F)(F)F)s1 | 0.9 | 100 | 142 | 101 | 1 | 1 | 1 | Stable | 18 | 1 | 66.8 | 0.9 | 82.9 | 56.9
O=C(O)c1scnc1Br | 1.1 | 96 | 122 | 111 | 1.1 | 0.9 | 1 | Stable | 83.1 | 1 | 135 | 0.9 | 80.1 | 99.5
CCOC(=O)Cc1csc(Br)n1 | 0.9 | 95 | 89.6 | – | 1 | 0.9 | 1 | – | 66.7 | 1 | 72 | 0.9 | 70.8 | 86.7
Nc1ccc(S(=O)(=O)Nc2nccs2)cc1 [SULFATHIAZOLE] | 1.1 | 94 | 94 | 100 | 1.2 | 1 | 1 | Stable | 82.3 | 1 | 71.7 | 0.9 | 74.2 | 96.5
COC(=O)C(=O)Nc1ncc(Br)s1 | 0.8 | 94 | 156 | 112 | 0.8 | 1.1 | 1 | Unstable | 37.2 | 1 | 89.5 | 0.9 | 66.2 | 81.7
Cc1nc(Br)sc1C(=O)O | 1.1 | 94 | 43.4 | 102 | 1.2 | 0.9 | 1 | Stable | 18.5 | 1 | 100 | 0.9 | 92.9 | 72.4
CCOC(=O)Cc1csc(N)n1 | 1 | 94 | 132 | 88.1 | 1.2 | 1 | 1 | Stable | 66.3 | 1 | 103 | 0.9 | 82.1 | 85.5
CCOC(=O)c1cnc(Br)s1 | 1.1 | 90 | 92.3 | 103 | 0.9 | 1 | 1 | Stable | 14.9 | 1 | 10.2 | 0.9 | 66.4 | 60.1
O=C(O)c1nc(Br)cs1 | 0.9 | 84 | 111 | 106 | 1 | 0.9 | 1 | – | 90 | 1 | 88.3 | 0.9 | 85.1 | 97.3
CC(=O)c1nc(C)cs1 | 0.8 | 92 | 136 | 93.5 | 1 | 0.9 | 1 | – | 93.9 | 1 | 106 | 0.9 | 78.4 | 102
COC(=O)c1csc(Br)n1 | 0.9 | 95 | 88.2 | 104 | 0.8 | 0.8 | 1 | Stable | 117 | 1 | 73.7 | 1.4 | 68.6 | 106
O=C(O)Cc1csc(Br)n1 | 1 | 103 | 86.1 | 106 | 0.9 | 1 | 1 | – | 72.1 | 1 | 77.1 | 0.9 | 68.6 | 105
Clc1nccs1 | 0.9 | 93 | 122 | 107 | 1 | 0.9 | 1 | Stable | 0.8 | 1 | 23.1 | 1 | 73.8 | 18.9
Cc1nc(-c2ccc(C(=O)O)cc2)cs1 | 0.9 | 94 | 136 | 101 | 0.9 | 1.1 | 1 | Stable | 113 | 1 | 149 | 0.9 | 81.2 | 102
Brc1cscn1 | 0.8 | 97 | 83.5 | 102 | 0.8 | 1 | 1 | – | 106 | 1 | 91.4 | 0.9 | 80.1 | 100
